The source of these data is ChEMBL document CHEMBL5712906, “Discovery of a novel long noncoding RNA overlapping the LCK gene that regulates prostate cancer cell growth” (2019).

Assay [1] deals with Histone acetyltransferase p300 (Homo sapiens) (UniProt Q09472). The assay is described as follows: Inhibition of p300 in human LNCaP C4-2 cells assessed as reduction in R1881-induced increase in TMPRSS2 expression at 0.3 uM measured after 24 hrs by qPCR analysis. The format is cell-based. The procedure, abridged:
(§1)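 Cells seeded 48 h in their usual growth medium, then given 1 nM R1881 with or without 0.3 μM inhibitor. RNA harvested 24 h after treatment; transcripts quantified by qPCR. HULLK measured with two independent LCK primer pairs (exon 13 or 3′UTR). PSA and TMPRSS2 transcripts serve as checks that p300 inhibition worked. n = 3.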
On the technique in general: Quantitative PCR measures a nucleic acid by following its amplification.

The target is the same in assay [2]. The assay is described as follows: Inhibition of p300 in human LNCaP C4-2 cells assessed as reduction in R1881-induced increase in HULLK expression at 0.3 uM measured after 24 hrs by qPCR analysis. The format is cell-based. The procedure, abridged:
as §1

For assay [3] the target is unchanged. The assay is described as follows: Inhibition of p300 in human LNCaP cells assessed as reduction in R1881-induced increase in HULLK expression at 0.3 uM measured after 24 hrs by qPCR analysis. In kind it is cell-based. In short, it runs like this:
as §1

Assay [4] has the same target. The assay is described as follows: Inhibition of p300 in human LNCaP cells assessed as reduction in R1881-induced increase in PSA expression at 0.3 uM measured after 24 hrs by qPCR analysis. In kind it is cell-based. The procedure, abridged:
as §1

Assay [5] has the same target. The assay is described as follows: Inhibition of p300 in human LNCaP cells assessed as reduction in R1881-induced increase in TMPRSS2 expression at 0.3 uM measured after 24 hrs by qPCR analysis. In kind it is cell-based. The procedure, abridged:
as §1

The target is the same in assay [6]. The assay is described as follows: Inhibition of p300 in human LNCaP cells assessed as effect on HULLK expression at 0.3 uM measured after 24 hrs by qpCR analysis. In kind it is cell-based. In short, it runs like this:
as §1

Assay [7] has the same target. The assay is described as follows: Inhibition of p300 in human LNCaP C4-2 cells assessed as effect on HULLK expression at 0.3 uM measured after 24 hrs by qpCR analysis. In kind it is cell-based. The procedure, abridged: as §1
Assay [8] has the same target. The assay is described as follows: Inhibition of p300 in human LNCaP C4-2 cells assessed as reduction in R1881-induced increase in PSA expression at 0.3 uM measured after 24 hrs by qPCR analysis. The format is cell-based. In short, it runs like this:
as §1

The subject of assay [9] is LNCaP. The assay is described as follows: Reduction in R1881-induced increase in LCK 3'-UTR expression in human LNCaP cells at 10 uM measured after 24 hrs by qPCR analysis. In kind it is functional, cell-based. In short, it runs like this: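 Cells seeded for 48 h, then exposed to 1 nM R1881 with or without 10 μM enzalutamide. RNA harvested 24 h after treatment. LCK transcript measured by qPCR with primers in the 3′UTR. n = 3.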

Activity calls are given as the source filed them. The calls are words filed in the database; no cut-off is given here.

Chain of Histone acetyltransferase p300 (Homo sapiens) (Q09472 whole entry): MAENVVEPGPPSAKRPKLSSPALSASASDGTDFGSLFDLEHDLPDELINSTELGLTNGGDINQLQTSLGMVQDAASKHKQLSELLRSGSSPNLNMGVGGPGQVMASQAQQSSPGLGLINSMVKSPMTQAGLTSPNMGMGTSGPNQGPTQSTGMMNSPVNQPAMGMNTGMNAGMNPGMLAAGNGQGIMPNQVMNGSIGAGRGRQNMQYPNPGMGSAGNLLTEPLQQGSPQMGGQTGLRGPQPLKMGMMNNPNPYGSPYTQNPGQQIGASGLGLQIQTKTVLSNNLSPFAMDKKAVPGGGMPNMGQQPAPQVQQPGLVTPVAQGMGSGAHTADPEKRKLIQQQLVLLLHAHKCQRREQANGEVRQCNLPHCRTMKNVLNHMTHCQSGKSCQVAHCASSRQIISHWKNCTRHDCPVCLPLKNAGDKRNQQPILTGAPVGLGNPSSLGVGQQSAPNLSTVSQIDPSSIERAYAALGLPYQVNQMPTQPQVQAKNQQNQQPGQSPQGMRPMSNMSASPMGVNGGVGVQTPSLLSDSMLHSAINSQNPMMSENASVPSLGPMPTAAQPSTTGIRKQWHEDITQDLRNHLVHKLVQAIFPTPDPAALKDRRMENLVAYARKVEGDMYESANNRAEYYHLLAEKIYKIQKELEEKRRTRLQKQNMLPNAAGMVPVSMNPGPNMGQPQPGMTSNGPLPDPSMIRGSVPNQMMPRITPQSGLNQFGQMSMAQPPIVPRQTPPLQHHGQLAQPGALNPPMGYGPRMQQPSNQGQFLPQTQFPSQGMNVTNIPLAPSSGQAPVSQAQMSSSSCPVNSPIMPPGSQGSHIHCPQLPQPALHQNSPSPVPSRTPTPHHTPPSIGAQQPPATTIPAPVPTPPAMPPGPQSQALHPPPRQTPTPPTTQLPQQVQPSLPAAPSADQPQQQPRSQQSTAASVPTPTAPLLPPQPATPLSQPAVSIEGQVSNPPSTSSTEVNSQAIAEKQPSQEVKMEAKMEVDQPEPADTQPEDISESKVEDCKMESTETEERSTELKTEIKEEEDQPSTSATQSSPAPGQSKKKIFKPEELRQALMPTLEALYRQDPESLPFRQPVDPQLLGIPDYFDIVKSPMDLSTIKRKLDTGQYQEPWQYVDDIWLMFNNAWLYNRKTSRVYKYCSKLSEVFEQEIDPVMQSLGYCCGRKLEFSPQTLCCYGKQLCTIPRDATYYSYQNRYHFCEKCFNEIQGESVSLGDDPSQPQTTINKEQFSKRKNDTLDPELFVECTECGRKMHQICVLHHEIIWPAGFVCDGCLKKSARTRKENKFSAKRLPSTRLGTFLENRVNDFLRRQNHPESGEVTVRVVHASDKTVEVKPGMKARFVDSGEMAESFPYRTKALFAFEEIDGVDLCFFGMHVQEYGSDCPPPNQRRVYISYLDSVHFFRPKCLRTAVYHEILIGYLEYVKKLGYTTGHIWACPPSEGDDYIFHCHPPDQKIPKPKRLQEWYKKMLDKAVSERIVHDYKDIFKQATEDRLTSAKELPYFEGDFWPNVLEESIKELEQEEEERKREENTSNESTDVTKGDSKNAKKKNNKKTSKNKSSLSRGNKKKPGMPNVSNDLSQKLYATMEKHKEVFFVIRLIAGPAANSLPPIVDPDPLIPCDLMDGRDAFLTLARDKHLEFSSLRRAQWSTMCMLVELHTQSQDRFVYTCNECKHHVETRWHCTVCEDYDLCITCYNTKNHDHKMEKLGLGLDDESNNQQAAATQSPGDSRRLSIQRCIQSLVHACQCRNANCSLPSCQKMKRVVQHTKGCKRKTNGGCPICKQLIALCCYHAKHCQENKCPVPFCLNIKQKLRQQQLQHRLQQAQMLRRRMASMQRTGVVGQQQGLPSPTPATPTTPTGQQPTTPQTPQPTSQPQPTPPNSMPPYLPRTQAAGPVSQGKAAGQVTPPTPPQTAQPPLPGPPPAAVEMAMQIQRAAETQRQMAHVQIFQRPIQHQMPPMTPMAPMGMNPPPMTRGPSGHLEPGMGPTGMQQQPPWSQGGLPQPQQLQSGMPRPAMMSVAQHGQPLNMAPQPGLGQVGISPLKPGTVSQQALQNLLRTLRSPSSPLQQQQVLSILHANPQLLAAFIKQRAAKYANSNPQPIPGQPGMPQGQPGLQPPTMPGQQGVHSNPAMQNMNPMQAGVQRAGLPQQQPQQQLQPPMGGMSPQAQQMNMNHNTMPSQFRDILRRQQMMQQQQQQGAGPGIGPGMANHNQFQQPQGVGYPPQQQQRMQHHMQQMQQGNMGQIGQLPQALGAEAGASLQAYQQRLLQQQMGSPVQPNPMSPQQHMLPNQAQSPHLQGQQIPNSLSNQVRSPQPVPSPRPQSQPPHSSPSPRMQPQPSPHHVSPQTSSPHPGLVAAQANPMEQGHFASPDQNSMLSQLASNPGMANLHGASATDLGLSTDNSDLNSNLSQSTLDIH

Consider `CNC(=O)Nc1ccc2c(c1)CC[C@@]21OC(=O)N(CC(=O)N(Cc2ccc(F)cc2)[C@@H](C)C(F)(F)F)C1=O`, for which the inhibition entry in assay [1], in [2], in assay [3], in assay [4], in [5] and in [8] was “Active” in each case. The inhibition entry in assay [6] and in assay [7] was “inactive” each time.
Regarding `CNC(=O)c1ccc(N2C(=S)N(c3ccc(C#N)c(C(F)(F)F)c3)C(=O)C2(C)C)cc1F`, in assay [9], the outcome was Active.
